Test results as given in ChEMBL document CHEMBL5357046, “Sirtuin 1-activating derivatives belonging to the anilinopyridine class displaying in vivo cardioprotective activities” (2024).
The source made the active and inactive calls. No cut-off for these calls is given here.

Assays:
[1] = target: T1, NAD-dependent protein deacetylase sirtuin-1 (Homo sapiens) (UniProt Q96EB6); assay: Activation of human recombinant SIRT1 at 3 to 100 uM by fluorescence based spectrofluorometer analysis; conditions: filed as activator, dose 3-100 µM
T1 sequence (whole entry): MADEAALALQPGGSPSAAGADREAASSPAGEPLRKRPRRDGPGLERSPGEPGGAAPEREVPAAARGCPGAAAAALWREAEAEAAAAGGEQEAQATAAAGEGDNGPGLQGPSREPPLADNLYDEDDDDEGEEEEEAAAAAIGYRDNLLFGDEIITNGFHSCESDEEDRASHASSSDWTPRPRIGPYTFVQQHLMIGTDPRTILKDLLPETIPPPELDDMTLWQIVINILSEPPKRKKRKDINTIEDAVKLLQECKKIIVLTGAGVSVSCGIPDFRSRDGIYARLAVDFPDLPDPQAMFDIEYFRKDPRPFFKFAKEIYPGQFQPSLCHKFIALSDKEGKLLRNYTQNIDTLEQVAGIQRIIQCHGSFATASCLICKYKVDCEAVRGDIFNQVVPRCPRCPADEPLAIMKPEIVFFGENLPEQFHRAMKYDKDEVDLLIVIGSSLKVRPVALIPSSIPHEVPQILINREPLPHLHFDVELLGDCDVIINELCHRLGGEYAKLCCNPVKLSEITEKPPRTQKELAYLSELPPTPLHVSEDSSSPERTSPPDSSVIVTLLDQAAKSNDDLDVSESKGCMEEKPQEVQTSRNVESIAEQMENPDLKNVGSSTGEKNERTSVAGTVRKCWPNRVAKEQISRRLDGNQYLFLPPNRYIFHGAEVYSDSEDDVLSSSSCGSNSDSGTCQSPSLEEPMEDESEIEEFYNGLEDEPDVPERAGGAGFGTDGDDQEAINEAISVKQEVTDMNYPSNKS

[2] = target: T1, NAD-dependent protein deacetylase sirtuin-1 (Homo sapiens); assay: Activation of human recombinant SIRT1 by fluorescence based spectrofluorometer analysis; conditions: filed as activator, dose 3-100 µM
Rattus norvegicus [3] = assay: Cardioprotective activity against acute myocardial infarction Wistar rat model assessed as reduction in percentage of ischemic area to total area of left ventricle at 10 mg/kg, ip by ECG analysis; assay type: functional; design: scale not given: the % may be the effect or the level left
How it was run: (§1)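 Adult male Wistar rats (350–450 g) dosed i.p. 2 h before surgery (vehicle DMSO 1 ml kg⁻¹), then anaesthetized with thiopental (70 mg kg⁻¹ i.p.). LAD occluded 30 min (ST elevation on ECG, cyanosis) then reperfused 120 min. Hearts washed on Langendorff, LV sliced and stained with TTC 1% at 37 °C for 20 min; infarct area/LV area by planimetry. n = 5 per group.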

[4] = target: T1, NAD-dependent protein deacetylase sirtuin-1 (Homo sapiens); assay: Activation of human recombinant SIRT1 at 3 uM by fluorescence based spectrofluorometer analysis
Rattus norvegicus [5] = assay: Cardioprotective activity against acute myocardial infarction Wistar rat model assessed as reduction in percentage of ischemic area to total area of left ventricle at 0.1 mg/kg, ip by ECG analysis; assay type: functional; design: scale not given: the % may be the effect or the level left; how it was run: as §1

| SMILES | Activity [1] | Activity [2] | Activity [4] | Activity (Rattus norvegicus [3]) [%] | Activity (Rattus norvegicus [5]) [%] |
| --- | --- | --- | --- | --- | --- |
| Oc1cccc(Nc2cc(-c3cccc(O)c3)ccn2)c1 | Active |  |  |  |  |
| Oc1cccc(Nc2ccnc(-c3cccc(O)c3)c2)c1 |  | Dose-Dependent Effect | inactive |  |  |
| Oc1ccc(/C=C/c2cc(O)cc(O)c2)cc1 [RESVERATROL] |  |  |  | 30 |  |

Second part, led by results:

| Activity [1] | Activity [2] | Activity [4] | SMILES | Activity (Rattus norvegicus [3]) [%] | Activity (Rattus norvegicus [5]) [%] |
| --- | --- | --- | --- | --- | --- |
| Active | Dose-Dependent Effect |  | Oc1ccc(-c2cccc(Nc3cccc(O)c3)n2)cc1 | 6 |  |
| Active | Dose-Dependent Effect |  | Oc1ccc(Nc2cccc(-c3cccc(O)c3)n2)cc1 |  |  |
| Active | Dose-Dependent Effect |  | Oc1cccc(Nc2cccc(-c3cccc(O)c3)n2)c1 |  |  |
| Active | Dose-Dependent Effect |  | Oc1ccc(Nc2cccc(-c3ccc(O)cc3)n2)cc1 |  | 28 |
